Published values pooled from the literature.
Target: Mitogen-activated protein kinase kinase kinase 2 (MAP3K2, Homo sapiens, UniProt Q9Y2U5)
Residues used in one study (Q9Y2U5 1-619): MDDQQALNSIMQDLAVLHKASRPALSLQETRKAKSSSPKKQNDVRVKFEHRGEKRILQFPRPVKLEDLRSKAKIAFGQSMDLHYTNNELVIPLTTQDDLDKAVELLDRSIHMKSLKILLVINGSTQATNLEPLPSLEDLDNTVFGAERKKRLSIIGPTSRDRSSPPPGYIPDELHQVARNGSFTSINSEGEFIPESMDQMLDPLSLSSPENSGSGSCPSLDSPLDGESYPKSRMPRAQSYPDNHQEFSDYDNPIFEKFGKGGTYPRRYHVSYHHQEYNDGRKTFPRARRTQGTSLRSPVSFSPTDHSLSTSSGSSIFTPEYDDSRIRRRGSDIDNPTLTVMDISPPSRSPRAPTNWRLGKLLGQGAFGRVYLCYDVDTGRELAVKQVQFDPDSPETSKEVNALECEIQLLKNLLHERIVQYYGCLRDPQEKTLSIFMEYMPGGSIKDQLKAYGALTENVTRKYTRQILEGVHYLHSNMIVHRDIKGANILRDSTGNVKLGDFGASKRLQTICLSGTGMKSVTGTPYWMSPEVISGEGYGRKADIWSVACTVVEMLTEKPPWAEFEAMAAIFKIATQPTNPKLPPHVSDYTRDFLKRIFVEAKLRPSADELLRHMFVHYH

SMILES	assay	setting	remaining binding [%]
O=C(Nc1ccc(Oc2ccc(F)cc2)cc1)N1CCc2ncccc2[C@H]1c1ccc(F)cc1	cell-free assay, competition with immobilised ligand	1 µM	89
F[C@@H]1CCN(c2nccc(-c3cnn4ncccc34)n2)C1	binding	1 µM	92
C[C@@H]1CN(c2cc(-c3nn(C)c4ccc(OC5(C)CC5)cc34)ncn2)C[C@H](C)O1	cell-free assay, competition with immobilised ligand	1 µM	83
CN(C)c1ncc(F)c(-c2cnn3ncccc23)n1	binding	1 µM	81
C[C@@H](c1ccc(-n2cnc3c(N)ncnc32)cc1)N1CCc2nn(C)c(Cc3ccccc3)c2C1=O	binding, competition with immobilised ligand	0.1 µM	57
C[C@@H]1CCN(c2nccc(-c3cnn4ncccc34)n2)C1	binding	1 µM	79
Cc1cnc(Nc2ccc(C(=O)N3CCC(N4CCCC4)CC3)cc2)nc1-c1cc2ccccc2s1	binding, competition with immobilised ligand	1 µM	5.1
COc1ncc2cc3ccccc3nc2c1C#N	cell-free assay, competition with immobilised ligand	5 µM	91
COc1cnc(Nc2cccc(S(N)(=O)=O)c2)nc1N1CCN(c2ccccc2)C(=O)C1	binding, competition with immobilised ligand	1 µM	74
COc1ccnn2ncc(-c3ccnc(N(C)C)n3)c12	binding	1 µM	87
O=C(c1ccc(Nc2ncc(Cl)c(-c3ccc(Cl)s3)n2)cc1)N1CCC(N2CCCC2)CC1	binding, competition with immobilised ligand	1 µM	4.9
FC(F)(F)Oc1cccc(-c2cnc3ccc(-c4ccncc4)nn23)c1	cell-free assay, competition with immobilised ligand	5 µM	79
O=C(c1ccc(Nc2nccc(-c3cc4ccccc4s3)n2)cc1)N1CCC(N2CCCC2)CC1	binding, competition with immobilised ligand	1 µM	43
O=S(=O)(NC1CCC(c2cc(F)ccc2F)(S(=O)(=O)c2ccc(Cl)cc2)CC1)C(F)(F)F (stereo not drawn)	cell-free assay, competition with immobilised ligand	1 µM	98
O=C(Nc1c[nH]nc1C(=O)NC1CCNCC1)c1cc(F)cc(F)c1	binding, competition with immobilised ligand	1 µM	94
Cc1nc(N2CC[C@@H](O)C2)ncc1-c1cc(C(F)(F)F)cc2[nH]ncc12	binding, competition with immobilised ligand	1 µM	60
CNC(=O)[C@@H]1CC[C@@H](n2c(-c3ccc4cnccc4c3)nc3ccc(C(=O)NCc4cccc(C(N)=O)c4)cc32)C1	binding, competition with immobilised ligand	1 µM	86
CN(C)c1nccc(-c2cnn3ncccc23)n1	binding	1 µM	78
O=C(Nc1cccnn1)N1CC(C/C=C/c2cncc(Oc3ccc(C(F)(F)F)cn3)n2)C1	cell-free assay, competition with immobilised ligand	1 µM	79
N[C@H]1CCN(c2nccc(-c3cnn4ncccc34)n2)C1	binding	1 µM	100
O=C(O)[C@@H]1[C@@H](Cn2nnc3ccccc3c2=O)CC[C@H]1C(=O)c1ccc(OCCC2CCOCC2)cc1	cell-free assay, competition with immobilised ligand	1 µM	100
